From ChEMBL document CHEMBL5724801, “EUbOPEN Chemogenomics Library - Multiplex” (2024)
“And” between values parts separate entries of the source, which are not always exact repeats. Equal values may be shown once.

The compounds below were run on HEK-293T (assay: Multiplex assay against HEK293T). Conditions: human, 12 h, 1 µM, compound concentration 1 uM.
Assay type: toxicity, cell-based
In short: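 Four dyes were applied at seeding to live cells: Hoechst33342, BioTracker Green Microtubule Cytoskeleton Dye, MitoTracker Red and Annexin V Alexa Fluor 680. Imaging after compound addition used a CQ1 microscope at 37°C and 5% CO2. CellPathfinder machine-learning gating then sorted cells into Hoechst high-intensity objects or normal cells, normal cells into healthy, pyknosed or fragmented nuclei, and pyknosed cells into mitotic or apoptotic, with tubulin, mitochondrial-mass and membrane-permeability phenotypes given as per cents of healthy-nucleus cells.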

Compound | Population Apoptotic (%) | Population Fragmented Nuclei (%) | Population Hoechst High Intensity Objects (%) | Population Membrane Permeable-Phenotype (%) | Population Mitochondria Different-Phenotype (%) | Population Mitotic Cells (%) | Population Normal (%) | Population Pyknosed Nuclei (%) | Total Cell Count | Population Healthy Nuclei (%)
C[C@H](C[C@H](N)C(=O)O)C(=O)O [2S,4R-4-METHYLGLUTAMATE] | 6.61% and 13.76% | 2.69% and 5.93% | 0.59% and 0.74% | 0% and 5.56% | 31.22% and 27.78% | 93.39% and 86.24% | 99.41% and 99.26% | 36.12% and 80.74% | 337 and 136 | –
Cc1cccc(F)c1C(=O)Nc1cnc(-c2cc3c(cc2Cl)OC(F)(F)O3)cn1 [ZEGOCRACTIN] | 12.35% and 6.45% | – | 0.27% and 0% | 0% and 4.17% | 33.33% and 20.83% | 87.65% and 93.55% | 99.73% and 100% | 44.63% and 82.12% | 364 and 151 | 42.98% and 15.89%
CCOC(=O)c1cnn(-c2ccc(NC(=O)C(Cl)=C(Cl)Cl)cc2)c1C(F)(F)F | 11.04% and 11.54% | 2.46% and 4.48% | 0.27% and 0% | 0.49% and 0% | 37.44% and 16.67% | 88.96% and 88.46% | 99.73% and 100% | 42.08% and 77.61% | 367 and 134 | –
Cc1cc(C)cc(C(=O)NOCCCCCC(=O)NO)c1 | 7.89% and 11.48% | 1.15% and 1.27% | 0% and 0.63% | 0% and 9.09% | 25.91% and 12.12% | 92.11% and 88.52% | 100% and 99.37% | 43.55% and 77.71% | 349 and 158 | 55.3% and 21.02%

Same assay, conditions: human, 12 h, 1 µM, compound concentration 1 uM

Compound | Population Tubulin-Different-Phenotype (%)
Cc1cc(C)cc(C(=O)NOCCCCCC(=O)NO)c1 | 7.25% and 18.18%

Same assay, conditions: human, 12 h, 10 µM, compound concentration 10 uM

Compound | Population Apoptotic (%) | Population Fragmented Nuclei (%) | Population Hoechst High Intensity Objects (%) | Population Membrane Permeable-Phenotype (%) | Population Mitochondria Different-Phenotype (%) | Population Mitotic Cells (%) | Population Normal (%) | Population Pyknosed Nuclei (%) | Population Tubulin-Different-Phenotype (%) | Total Cell Count
C[C@H](C[C@H](N)C(=O)O)C(=O)O [2S,4R-4-METHYLGLUTAMATE] | 7.2% and 16.44% | 3.38% and 3.49% | 0% | 0% | 31.06% and 20% | 92.8% and 83.56% | 100% | 42.23% and 84.88% | 3.73% and 10% | 296 and 172
Cc1cccc(F)c1C(=O)Nc1cnc(-c2cc3c(cc2Cl)OC(F)(F)O3)cn1 [ZEGOCRACTIN] | 18.42% and 16.15% | 2.44% and 4.03% | 2.38% and 0% | 0% and 7.69% | 22.92% and 30.77% | 81.58% and 83.85% | 97.62% and 100% | 74.15% and 87.25% | 37.5% and 23.08% | 210 and 149
CCOC(=O)c1cnn(-c2ccc(NC(=O)C(Cl)=C(Cl)Cl)cc2)c1C(F)(F)F | 29.28% and 34.92% | 10.14% and 2.8% | 0.35% and 0% | 1.32% and 0% | 18.42% and 46.15% | 70.72% and 65.08% | 99.65% and 100% | 63.29% and 88.11% | – | 287 and 143
Cc1cc(C)cc(C(=O)NOCCCCCC(=O)NO)c1 | 9.87% and 7.69% | 3.28% and 1.65% | 0.3% and 0% | 1.16% and 0% | 29.65% and 12.24% | 90.13% and 92.31% | 99.7% and 100% | 45.37% and 71.43% | – | 336 and 182

Same assay, conditions: human, 12 h, 10 µM, compound concentration 10 uM

Compound | Population Healthy Nuclei (%)
Cc1cccc(F)c1C(=O)Nc1cnc(-c2cc3c(cc2Cl)OC(F)(F)O3)cn1 [ZEGOCRACTIN] | 23.41% and 8.72%
CCOC(=O)c1cnn(-c2ccc(NC(=O)C(Cl)=C(Cl)Cl)cc2)c1C(F)(F)F | 26.57% and 9.09%
Cc1cc(C)cc(C(=O)NOCCCCCC(=O)NO)c1 | 51.34% and 26.92%

Same assay, conditions: human, 24 h, 1 µM, compound concentration 1 uM

Compound | Population Apoptotic (%) | Population Fragmented Nuclei (%) | Population Healthy Nuclei (%) | Population Hoechst High Intensity Objects (%) | Population Membrane Permeable-Phenotype (%) | Population Mitochondria Different-Phenotype (%) | Population Mitotic Cells (%) | Population Normal (%) | Population Tubulin-Different-Phenotype (%) | Population Pyknosed Nuclei (%)
C[C@H](C[C@H](N)C(=O)O)C(=O)O [2S,4R-4-METHYLGLUTAMATE] | 6.4% and 17.39% | 1.63% and 2.47% | 75.77% and 26.54% | 0.36% and 0% | 1.67% and 0% | 13.13% and 13.95% | 93.6% and 82.61% | 99.64% and 100% | 10.5% and 2.33% | –
Cc1cccc(F)c1C(=O)Nc1cnc(-c2cc3c(cc2Cl)OC(F)(F)O3)cn1 [ZEGOCRACTIN] | 23.62% and 14.53% | 12.53% and 3.66% | 61.82% and 25% | 0.4% and 0% | 2.29% and 0% | 10.78% and 21.95% | 76.38% and 85.47% | 99.6% and 100% | 10.78% and 17.07% | 25.66% and 71.34%
CCOC(=O)c1cnn(-c2ccc(NC(=O)C(Cl)=C(Cl)Cl)cc2)c1C(F)(F)F | 14.69% and 14.29% | 1.44% and 6.88% | 72.84% and 31.87% | 0.18% and 0% | 2.47% and 1.96% | 18.02% and 7.84% | 85.31% and 85.71% | 99.82% and 100% | – | 25.72% and 61.25%
Cc1cc(C)cc(C(=O)NOCCCCCC(=O)NO)c1 | 32.32% and 20.49% | 0.99% and 2.29% | 74.57% and 28% | 0.25% and 0.57% | 1.66% and 0% | 25.5% and 16.33% | 67.68% and 79.51% | 99.75% and 99.43% | 17.88% and 30.61% | 24.44% and 69.71%

Same assay, conditions: human, 24 h, 1 µM, compound concentration 1 uM

Compound | Total Cell Count
Cc1cc(C)cc(C(=O)NOCCCCCC(=O)NO)c1 | 406 and 176

Same assay, conditions: human, 24 h, 10 µM, compound concentration 10 uM

Compound | Population Apoptotic (%) | Population Fragmented Nuclei (%) | Population Healthy Nuclei (%) | Population Hoechst High Intensity Objects (%) | Population Membrane Permeable-Phenotype (%) | Population Mitochondria Different-Phenotype (%) | Population Mitotic Cells (%) | Population Normal (%) | Population Tubulin-Different-Phenotype (%) | Total Cell Count
C[C@H](C[C@H](N)C(=O)O)C(=O)O [2S,4R-4-METHYLGLUTAMATE] | 10.99% and 23.73% | 1.21% and 2.99% | 80.4% and 38.31% | 0% | 0.5% and 0% | 14.57% and 6.49% | 89.01% and 76.27% | 100% | 7.29% and 2.6% | 495 and 201
Cc1cccc(F)c1C(=O)Nc1cnc(-c2cc3c(cc2Cl)OC(F)(F)O3)cn1 [ZEGOCRACTIN] | 34.16% and 33.09% | 0.76% and 3.75% | – | 0.75% and 0% | 0% | 52.48% and 27.78% | 65.84% and 66.91% | 99.25% and 100% | – | 266 and 160
CCOC(=O)c1cnn(-c2ccc(NC(=O)C(Cl)=C(Cl)Cl)cc2)c1C(F)(F)F | 63.22% and 90.58% | 11.84% and 6.41% | 12.77% and 5.13% | 3.6% and 0% | 0% | 29.27% and 37.5% | – | 96.4% and 100% | 29.27% and 37.5% | 333 and 156
Cc1cc(C)cc(C(=O)NOCCCCCC(=O)NO)c1 | 24.32% and 10.53% | 3.75% and 3.33% | 73.12% and 33.33% | 0% | 0% and 1.67% | – | 75.68% and 89.47% | 100% | 4.27% and 1.67% | 320 and 180

Same assay, conditions: human, 24 h, 10 µM, compound concentration 10 uM

Compound | Population Pyknosed Nuclei (%)
Cc1cccc(F)c1C(=O)Nc1cnc(-c2cc3c(cc2Cl)OC(F)(F)O3)cn1 [ZEGOCRACTIN] | 60.98% and 85%
CCOC(=O)c1cnn(-c2ccc(NC(=O)C(Cl)=C(Cl)Cl)cc2)c1C(F)(F)F | 75.39% and 88.46%
Cc1cc(C)cc(C(=O)NOCCCCCC(=O)NO)c1 | 23.12% and 63.33%

Same assay, conditions: human, 48 h, 1 µM, compound concentration 1 uM

Compound | Population Fragmented Nuclei (%) | Population Healthy Nuclei (%) | Population Hoechst High Intensity Objects (%) | Population Membrane Permeable-Phenotype (%) | Population Mitochondria Different-Phenotype (%) | Population Mitotic Cells (%) | Population Normal (%) | Population Apoptotic (%) | Population Pyknosed Nuclei (%) | Total Cell Count
C[C@H](C[C@H](N)C(=O)O)C(=O)O [2S,4R-4-METHYLGLUTAMATE] | 3.3% and 2.56% | 86.59% and 58.46% | 0% and 2.5% | 4.15% and 2.63% | 11.93% and 28.95% | 93.48% and 76.32% | 100% and 97.5% | – | – | –
Cc1cccc(F)c1C(=O)Nc1cnc(-c2cc3c(cc2Cl)OC(F)(F)O3)cn1 [ZEGOCRACTIN] | 5.17% and 0.94% | 80.45% and 57.08% | 0% and 0.47% | 4.53% and 2.48% | 22.67% and 22.31% | 90.14% and 83.15% | 100% and 99.53% | 9.86% and 16.85% | 14.39% and 41.98% | –
CCOC(=O)c1cnn(-c2ccc(NC(=O)C(Cl)=C(Cl)Cl)cc2)c1C(F)(F)F | 2.62% and 2.05% | 85.68% and 49.74% | 0.22% and 0% | 5.07% and 1.03% | 16.62% and 27.84% | 94.87% and 81.91% | 99.78% and 100% | – | – | –
Cc1cc(C)cc(C(=O)NOCCCCCC(=O)NO)c1 | 5.26% and 1.12% | 76.52% and 48.6% | 1% and 0% | 1.59% and 2.3% | 50.26% and 32.18% | 76.67% and 67.78% | 99% and 100% | 23.33% and 32.22% | 18.22% and 50.28% | 499 and 179

Same assay, conditions: human, 48 h, 10 µM, compound concentration 10 uM

Compound | Population Apoptotic (%) | Population Fragmented Nuclei (%) | Population Healthy Nuclei (%) | Population Hoechst High Intensity Objects (%) | Population Membrane Permeable-Phenotype (%) | Population Mitochondria Different-Phenotype (%) | Population Mitotic Cells (%) | Population Normal (%) | Population Pyknosed Nuclei (%) | Total Cell Count
C[C@H](C[C@H](N)C(=O)O)C(=O)O [2S,4R-4-METHYLGLUTAMATE] | 11.21% and 22.54% | 1.13% and 2.5% | 90.25% and 75.31% | 0% and 0.93% | 3.93% and 1.24% | 12.14% and 16.6% | 88.79% and 77.46% | 100% and 99.07% | 8.62% and 22.19% | –
Cc1cccc(F)c1C(=O)Nc1cnc(-c2cc3c(cc2Cl)OC(F)(F)O3)cn1 [ZEGOCRACTIN] | 30.82% and 29% | 1.98% and 3.11% | 61.88% and 34.78% | 0.49% and 2.42% | 2% and 0% | 76.4% and 44.64% | 69.18% and 71% | 99.51% and 97.58% | 36.14% and 62.11% | 406 and 165
CCOC(=O)c1cnn(-c2ccc(NC(=O)C(Cl)=C(Cl)Cl)cc2)c1C(F)(F)F | 53.58% and 95.86% | 14.99% and 9.58% | 8.65% and 3.59% | 1.42% and 0.6% | 0% | 43.33% and 100% | – | 98.58% and 99.4% | 76.37% and 86.83% | 352 and 168
Cc1cc(C)cc(C(=O)NOCCCCCC(=O)NO)c1 | 30.43% and 28% | 3.91% and 6.29% | 63.35% and 36.57% | 0.35% and 0.57% | 3.37% and 0% | – | 69.57% and 72% | 99.65% and 99.43% | 32.74% and 57.14% | 282 and 176

Same assay, conditions: human, 48 h, 10 µM, compound concentration 10 uM

Compound | Population Tubulin-Different-Phenotype (%)
CCOC(=O)c1cnn(-c2ccc(NC(=O)C(Cl)=C(Cl)Cl)cc2)c1C(F)(F)F | 23.33% and 66.67%
Cc1cc(C)cc(C(=O)NOCCCCCC(=O)NO)c1 | 7.87% and 17.19%
